# Results collected from several papers.
Compound,test,test system,setting,quantity,result
COc1ccc2c(c1)CN(C(=O)CCN1CCC(Cc3ccccc3)CC1)CC[S@@+]2[O-],,"male human, plasma","intravenous, 0.01 mg/kg, healthy volunteers",clearance,235 mL/min
c1cc(-c2ccc3ncnc(Nc4ncco4)c3c2)cc(N2CC3CCC(C2)O3)c1,shake flask,aqueous buffer,pH 7.4,logD,> 3.6
O=c1c2c([nH]c3ccc(F)c(Oc4ccc(OC(F)(F)F)cc4)c13)CCCC2,metabolic stability,"human, liver microsomes","1 µM, pH 7.4",microsomal CLint,92.7 µL/min/mg
c1cc(-c2ccc3ncnc(Nc4ncco4)c3c2)nc(N2CCOCC2)c1,shake flask,aqueous buffer,pH 7.4,logD,3.1
CC1(C)NC(=O)N(c2ccc(F)c(S(C)(=O)=O)c2)C1=O,HPLC,,pH 7.4,chromatographic logD,1.2
Cc1cc(S(=O)(=O)NC2CC(N3CC[C@@H](OC4CN(c5cccc6c5n(C)c(=O)n6C5CCC(=O)NC5=O)C4)[C@H](F)C3)C2)ccc1Nc1ncc(C(F)(F)F)c(N2CCC[C@](C)(O)C2)n1 (some centres unmarked),metabolic stability,"rat, liver microsomes",1 µM,scaled CLint,23 mL/min/kg
O=c1c2c([nH]c3cc(OC(F)(F)F)ccc13)CCCC2,metabolic stability,"human, liver microsomes","1 µM, pH 7.4",microsomal CLint,173 µL/min/mg
Cc1cc(S(=O)(=O)N[C@H]2CC[C@H](CN3CCN(c4cccc(NC5CCC(=O)NC5=O)c4)CC3)CC2)ccc1Nc1ncc(C(F)(F)F)c(N2CCC[C@](C)(O)C2)n1 (some centres unmarked),metabolic stability,"rat, liver microsomes",1 µM,scaled CLint,< 21 mL/min/kg
CCN(CC)CCCOc1ccc2c(=O)c3c([nH]c2c1)CCCC3,metabolic stability,"human, liver microsomes","1 µM, pH 7.4",microsomal CLint,5.53 µL/min/mg
CC1(C)NC(=O)N(c2cc(C(F)(F)F)c(F)cc2C#N)C1=O,HPLC,,pH 7.4,chromatographic logD,2.8
C[C@]1(O)CCCN(c2nc(Nc3ccc(S(=O)(=O)N[C@H]4CC[C@H](CN5CCN(c6ccc(C7CCC(=O)NC7=O)c(F)c6)CC5)CC4)cc3F)ncc2C(F)(F)F)C1 (some centres unmarked),metabolic stability,"rat, liver microsomes",1 µM,scaled CLint,< 21 mL/min/kg
COCC(=O)N1CCC[C@H](C(=O)NCc2nc(-c3ccc(C#N)cc3)cs2)C1,metabolic stability,"male Sprague-Dawley rat, liver microsomes",0.5 µM,scaled CLint,30 mL/min/kg
CC(C)C[C@H](NC(=O)[C@H](CC(C)C)NC(=O)[C@H](Cc1c[nH]c2ccccc12)NC(=O)[C@H](CCC(=O)O)NC(=O)[C@@H](NC(=O)[C@H](Cc1ccccc1)NC(=O)[C@H](CCC(=O)O)NC(=O)[C@H](CCCCNC(=O)COCCOCCNC(=O)COCCOCCNC(=O)CC[C@H](NC(=O)CCCCCCCCCCCCCCCCCCC(=O)O)C(=O)O)NC(=O)[C@H](C)NC(=O)[C@H](CCCCN)NC(=O)[C@H](CCCCN)NC(=O)[C@H](CCC(=O)O)NC(=O)[C@H](CC(=O)O)NC(=O)[C@H](CC(C)C)NC(=O)[C@H](Cc1ccc(O)cc1)NC(=O)[C@H](CCCCN)NC(=O)[C@H](CO)NC(=O)[C@H](Cc1ccc(O)cc1)NC(=O)[C@H](CC(=O)O)NC(=O)[C@H](CO)NC(=O)[C@@H](NC(=O)[C@H](Cc1ccccc1)NC(=O)[C@@H](NC(=O)CNC(=O)[C@H](CCC(N)=O)NC(=O)C(C)(C)NC(=O)[C@@H](N)Cc1c[nH]cn1)[C@@H](C)O)[C@@H](C)O)C(C)C)C(=O)N[C@@H](CCC(=O)O)C(=O)NCC(=O)NCC(=O)N1CCC[C@H]1C(=O)N[C@@H](CO)C(=O)N[C@@H](CO)C(=O)NCC(N)=O,,"human, plasma","subcutaneous, 16 mg, multiple doses, patients",CL/F,0.5 mL/min
Cc1cc(S(=O)(=O)NC2CC(N3CCN(CC4CCN(c5ccc6c(c5F)n(C)c(=O)n6C5CCC(=O)NC5=O)CC4)CC3)C2)ccc1Nc1ncc(C(F)(F)F)c(N2CCCC(C)(O)C2)n1 (centres unmarked),metabolic stability,"human, liver microsomes",1 µM,scaled CLint,22 mL/min/kg
CC1(C)NC(=O)N(c2ccc(F)c(OC(F)(F)F)c2)C1=O,HPLC,,pH 7.4,chromatographic logD,2.9
COCC(=O)N1CCC[C@H](C(=O)NCc2nc(-c3ccccc3)cs2)C1,metabolic stability,"male Sprague-Dawley rat, hepatocytes",0.5 µM,scaled CLint,32 mL/min/kg
c1ccc(Oc2ccc(Nc3c4c(nc5ccccc35)CCC4)cc2)cc1,HPLC,,pH 7.4,chromatographic logD,> 5.3
CN1CCN(c2cccc(-c3ccc4ncnc(Nc5ccc(Cl)c(Cl)c5)c4c3)c2)CC1,shake flask,aqueous buffer,pH 7.4,logD,> 4.1
Cc1cc(N2C(=O)NC(C)(C)C2=O)cc(C(F)(F)F)n1,HPLC,,pH 7.4,chromatographic logD,2.2
CCONC(=O)N1CCC[C@H](C(=O)N[C@H](C)c2nc(-c3ccc(C#N)cc3)cs2)C1,metabolic stability,"male Sprague-Dawley rat, liver microsomes",0.5 µM,microsomal CLint,29 µL/min/mg
CC1(C)NC(=O)N(c2ccc(F)c(CC(F)(F)F)c2)C1=O,HPLC,,pH 7.4,chromatographic logD,2.7
CNS(=O)(=O)c1ccc(Nc2ncc(C(F)(F)F)c(N3CCC(C)(O)CC3)n2)c(C)c1,metabolic stability,"rat, liver microsomes",1 µM,scaled CLint,38 mL/min/kg
CCOCC(=O)N1CC[C@@H](C)[C@H](C(=O)NCc2nc(-c3ccc(C)nc3)cs2)C1 (racemic),metabolic stability,"male Sprague-Dawley rat, liver microsomes",0.5 µM,microsomal CLint,53 µL/min/mg
CN1CCC(Oc2ccc3c(=O)c4c(F)cc(Cl)cc4[nH]c3c2)CC1,metabolic stability,"human, liver microsomes","1 µM, pH 7.4",microsomal CLint,24.9 µL/min/mg
C[C@H]1CN(CC2CCN(c3ccc(C4CCC(=O)NC4=O)cc3F)CC2)CC[C@H]1NS(=O)(=O)c1ccc(Nc2ncc(C(F)(F)F)c(N3CCC[C@](C)(O)C3)n2)c(F)c1 (some centres unmarked),metabolic stability,"human, liver microsomes",1 µM,scaled CLint,23 mL/min/kg
CC(C)(N)COCC(=O)N1CCC[C@H](C(=O)NCc2nc(-c3ccc(C(F)(F)F)cc3)cs2)C1,metabolic stability,"male Sprague-Dawley rat, hepatocytes",0.5 µM,scaled CLint,21 mL/min/kg
CC1(C)NC(=O)N(c2ccc3c(c2)OC(F)(F)O3)C1=O,HPLC,,pH 7.4,chromatographic logD,2.5
O=C(NCc1nc(-c2ccc(C(F)(F)F)cc2)cs1)[C@H]1CCCN(C(=O)COCCN2CCCC2)C1,metabolic stability,"human, liver microsomes",0.5 µM,microsomal CLint,14 µL/min/mg
FC(F)(F)c1cc(Nc2ncnc3ccc(-c4cccc(N5CCOCC5)c4)cc23)ccc1Cl,shake flask,aqueous buffer,pH 7.4,logD,> 4.1
CCC(F)(F)c1cc(N2C(=O)NC(C)(C)C2=O)ccc1F,HPLC,,pH 7.4,chromatographic logD,2.9
Cc1cc(S(=O)(=O)N[C@H]2CC[C@H](CN3CCN(c4ccc(C5CCC(=O)NC5=O)c(Cl)c4)CC3)CC2)ccc1Nc1ncc(C(F)(F)F)c(N2CCC[C@](C)(O)C2)n1 (some centres unmarked),metabolic stability,"human, liver microsomes",1 µM,scaled CLint,20 mL/min/kg
NCCOCC(=O)N1CCC[C@H](C(=O)NCc2nc(-c3ccc(C(F)(F)F)cc3)cs2)C1,metabolic stability,"male Sprague-Dawley rat, hepatocytes",0.5 µM,scaled CLint,< 4.2 mL/min/kg
